# Compound activity deposited in PubChem BioAssay by several laboratories.
# This is a sample that favours compounds with a hit; in the whole collection about 2.1% have one here.
# APOBEC3G inh: APOBEC3G (human) deaminase inhibition | Q9HC16 | recombinant A3G, ssDNA deamination FAM/TAMRA fluorescence | inhibition, % at 20 µM | 330,000 tested, 0.28% active;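 active = inhibition of at least 40% at 20 µM, with no more than 30% in the related APOBEC3A deaminase screen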;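 note: plate controls were DMSO wells with A3G for no effect and wells lacking A3G enzyme for full effect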
# A3A deaminase: human APOBEC3A DNA deaminase inhibition. recombinant A3A, FAM/TAMRA ssDNA deamination fluorescence. P31941. 330,000 tested, 0.41% active. AID 493011. inhibition, % at 20 µM;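 active = at least 40% inhibition at 20 µM here, with at most 30% in a related deaminase screen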;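 note: plate controls were A3A with DMSO for no effect and wells lacking A3A enzyme for full effect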
# SUMO Mot1 rescue: inhibitors of SUMOylation pathway: yeast Mot1-301 growth rescue; S. cerevisiae Mot1-301 growth rescue, ATP luminescence, 38.5C; percent above DMSO median, 100 means doubled; growth rescue, % at 18.8 µM; 320,000 tested, 1% active; AID 2716;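 active = every valid replicate shows activation above 250% relative to neutral control wells; inactive = the rest, any valid replicate at or below 250%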;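 note: OY570 slx delta 5 strain wells were the positive control but not used for scaling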
# C2C12 statin: suppressors of simvastatin-induced myotoxicity in C2C12 myotubes; ATP luminescence, 48 h; scaled: DMSO 0, geranylgeraniol control 100; rescue of ATP level, % at 7.49 µM; 330,000 tested, 0.78% active;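 active = mean ATP rescue above about 67%, or every replicate alone reaching that limit, limit read from the data, passing the limit was not always enough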;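 note: myotubes were challenged with 10 µM simvastatin during compound exposure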
# ASAP1 inh: inhibitors of human ASAP1 ArfGAP activity | Q9ULH1 | ASAP1-stimulated ARF1 GTP hydrolysis, GDP FP detection | inhibition, % at 16.5 µM | 360,000 tested, 0.19% active | AID 624377; in the data active = inhibition above about 25%;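 note: 0% = vehicle with enzyme and substrate and 100% = no enzyme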
# Target sequence (Q9ULH1 325-724 limits assumed): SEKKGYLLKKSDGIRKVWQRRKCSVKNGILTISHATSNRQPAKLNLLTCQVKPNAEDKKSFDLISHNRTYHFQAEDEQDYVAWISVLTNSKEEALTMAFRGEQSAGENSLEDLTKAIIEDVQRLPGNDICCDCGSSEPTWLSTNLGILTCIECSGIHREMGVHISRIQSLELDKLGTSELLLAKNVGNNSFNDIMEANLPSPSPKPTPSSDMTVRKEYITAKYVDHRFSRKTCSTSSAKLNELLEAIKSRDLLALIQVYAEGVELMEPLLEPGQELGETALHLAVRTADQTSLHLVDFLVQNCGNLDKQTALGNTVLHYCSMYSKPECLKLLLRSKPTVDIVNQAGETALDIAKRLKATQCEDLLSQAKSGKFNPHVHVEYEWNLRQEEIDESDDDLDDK
# ARFGAP1 inhibitor: rat ARFGAP1 inhibition. Arfgap1-stimulated ARF1 GTP hydrolysis, GDP FP detection. 360,000 tested, 0.26% active. AID 651572. Q62848. inhibition, % at 16.5 µM;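 active = inhibition above a per-plate limit, mean inhibition of low control wells plus 3 SD, cut at about 25% in these data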;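 note: 0% = DMSO wells with enzyme and 100% = wells lacking Arfgap1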
#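 Assay system: Rat Arfgap1 GAP domain (His6, aa 1-136), purified enzyme | Buffer or medium: HEPES 25 mM pH 7.5, NaCl 150 mM, MgCl2, DTT | Schedule: GTP hydrolysis reaction 2 h at 25 °C | Signal: FP of antibody-bound GDP Alexa 633 tracer, ex 620/em 688 nm | Measure: Percent inhibition of Arfgap1-stimulated GTP hydrolysis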
# A3A conf: confirmation of human APOBEC3A DNA deaminase inhibitors | shares compounds with A3A deaminase | recombinant A3A, ssDNA deaminase UDG fluorescence assay | inhibition, % at 20 µM | 1,400 tested, 63% active | AID 493151;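 active = inhibition reaching a set limit, 80% of the first screen's cutoff, at 20 µM in any replicate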;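 note: plate controls were DMSO wells with A3A for no effect and wells lacking A3A enzyme for full effect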
# UDG ctr A3A: counter-screen for APOBEC3A inhibitors: UDG; shares compounds with A3A deaminase; UDG counterscreen, FAM/TAMRA uracil oligo fluorescence; inhibition, % at 20 µM; 1,000 tested, under 10 active; AID 504714; call rule not given here
# An asterisk follows results filed as active; i = inactive; / = no result given; + = active, no number.
SMILES,APOBEC3G inh,A3A deaminase,SUMO Mot1 rescue,C2C12 statin,ASAP1 inh,ARFGAP1 inhibitor,A3A conf,UDG ctr A3A
CCOC(=O)c1ccc2c(c1)[n+](CC)c(C)n2-c1ccccc1,26,75*,-2,-3,4,-3,85*,2
Cc1ccc(S(=O)(=O)N[C@H]2CC[C@H](CCNC(=O)C3CCOCC3)O[C@@H]2CO)cc1,/,/,/,-2,/,/,/,/
C[C@@H]1CN([C@@H](C)CO)C(=O)CCCn2cc(nn2)CO[C@@H]1CN(C)C(=O)OCc1ccccc1,/,/,/,2,/,/,/,/
O=C(Nc1nc(-c2ccco2)c(-c2ccco2)s1)C1CC(=O)N(c2ccc3c(c2)OCCO3)C1 (centres undefined),27,49*,0,6,-2,0,37*,-4
COCCN(C(=O)COC(=O)CNC(=O)c1cccs1)c1c(N)n(Cc2ccccc2)c(=O)[nH]c1=O,9,53*,-1,/,3,1,50*,-3
CC[n+]1ccc(C)c2cc(P(=O)(c3ccccc3)c3ccccc3)ccc21,26,63*,-7,5,6,12,+,4
COc1ccc(CN2CCN(c3ccccn3)CC2)cc1OCc1ccccc1,-6,-2,-13,14,-2,16,/,/
CCC(C)(C)n1nnnc1C(c1ccc(OC)c(OC)c1)N1CCN(c2ccccc2)CC1 (centres undefined),-5,-3,-11,-32,-3,-6,/,/
CCOC(=O)c1sc(N=NC2=C(O)CCCC2=O)c(C(=O)OCC)c1C,19,40*,/,0,-9,-7,18*,0
COc1ccc(N(CC(=O)NCC(C)C)S(=O)(=O)c2ccccc2)cc1,9,41*,2,/,7,3,10,/
OC[C@@H]1CN(Cc2ccccc2)C[C@H](n2cnc3c(NCc4ccc(F)cc4)ncnc32)O1,/,/,/,20,8,-5,/,/
CC1CCCC(NC(=O)NC(=O)COC(=O)c2ccc(O)cc2O)C1C (centres undefined),5,85*,/,11,8,10,33*,-2
C[C@H]1CN([C@@H](C)CO)C(=O)CCCn2cc(nn2)CO[C@H]1CN(C)C(=O)Nc1cccc(Oc2ccccn2)c1,/,/,/,-7,/,/,/,/
CCOc1ccc(NS(=O)(=O)c2ccc(N)cc2)cc1,-3,14,5,/,-1,-1,/,/
CCN1CCN(c2ccc(S(=O)(=O)N3CCOCC3)cc2NC(=O)c2ccc(Cl)cc2Cl)CC1,4,45*,20,-23,3,0,24,/
COc1cc(Nc2cccc[n+]2C)cc(OC)c1OC,29,69*,-17,-2,-2,2,62*,-5
O=C(N/N=C/C=C/c1ccccc1[N+](=O)[O-])c1ccncc1,-5,-2,376,/,5,9,/,/
CC(NC(=O)COc1ccc(Br)cc1)C(=O)O (centres undefined),-1,2,-31,14,-2,7,/,/
CO[C@@H]1CN(C)C(=O)c2cc(NS(=O)(=O)CC(F)(F)F)ccc2OC[C@@H](C)N(C(=O)NC(C)C)C[C@@H]1C,/,/,/,5,/,/,/,/
C[C@@H]1CN([C@H](C)CO)C(=O)Cc2cc(NC(=O)CCN3CCOCC3)ccc2O[C@@H]1CN(C)C(=O)Nc1cccc2ccccc12,/,/,/,16,/,/,/,/
CCC(C)NC(=O)CSc1ccc(S(=O)(=O)N(C)C2CCCCC2)cn1 (centres undefined),-9,42*,-6,-5,-2,-10,-4,2
CCOc1ccc(NC(C(=O)Nc2cccc(C(C)=O)c2)c2ccccc2)cc1 (centres undefined),-3,43*,-28,/,-3,-4,-11,-3
CCN1/C(=C/c2cccc[n+]2C)Sc2ccc(OC)cc21,15,53*,15,-102,1,-1,87*,-2
O=C(Nc1nnc(SCc2c(Cl)cccc2Cl)s1)C1CC(=O)N(c2ccc3c(c2)OCCO3)C1 (centres undefined),21,64*,4,/,8,1,23,/
O=C(NCC[C@H]1CC[C@H](NC(=O)c2cnccn2)[C@H](CO)O1)Nc1ccc(Cl)cc1,/,/,/,-6,/,/,/,/
